Data as given in ChEMBL document CHEMBL5058577, “EUbOPEN Chemogenomics Library 2 (Multiplex)” (2022).
Non-standard residues stand in square brackets, D forms with d. Residues, ends and D or L forms follow the SMILES beside them.

Tested on: Fibroblast
Assay: Multiplex assay against human fibroblast
Assay type: toxicity, cell-based
Method in brief: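 Hoechst33342, BioTracker Green Microtubule Cytoskeleton Dye, MitoTracker Red and Annexin V Alexa Fluor 680 were added to live cells at seeding, and imaging on a CQ1 microscope at 37°C and 5% CO2 followed compound addition. Gating by CellPathfinder machine learning separated cells into Hoechst high-intensity objects or normal cells, then normal cells into healthy, pyknosed or fragmented nuclei, then pyknosed cells into mitotic or apoptotic. Per cents of healthy-nucleus cells are reported for the tubulin, mitochondrial-mass and membrane-permeability phenotypes.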

[1] = 12 h, 1 µM, compound concentration 1 uM, replicate 1
[2] = 12 h, 1 µM, compound concentration 1 uM, replicate 2
[3] = 12 h, 10 µM, compound concentration 10 uM, replicate 1
[4] = 12 h, 10 µM, compound concentration 10 uM, replicate 2
[5] = 24 h, 1 µM, compound concentration 1 uM, replicate 1
[6] = 24 h, 1 µM, compound concentration 1 uM, replicate 2
[7] = 24 h, 10 µM, compound concentration 10 uM, replicate 1
[8] = 24 h, 10 µM, compound concentration 10 uM, replicate 2
[9] = 48 h, 1 µM, compound concentration 1 uM, replicate 1
[10] = 48 h, 1 µM, compound concentration 1 uM, replicate 2
[11] = 48 h, 10 µM, compound concentration 10 uM, replicate 1
[12] = 48 h, 10 µM, compound concentration 10 uM, replicate 2

For `CC(C)C[C@@H]1NC(=O)[C@@H](C(C)C)NC(=O)[C@@H]2CCCN2C(=O)[C@@H](CC(=O)O)NC(=O)[C@@H](Cc2c[nH]c3ccccc23)NC1=O` [BQ-123] (cyclo(L[dW][dD]P[dV])), the “Population Apoptotic (%)” value [1] was 57%, the “Population Fragmented Nuclei (%)” value [1] was 18% and the “Population Healthy Nuclei (%)” value [1] was 68%. For the same compound, the “Population Hoechst High Intensity Objects (%)” value [1] was 0%, the “Population Membrane Permeable-Phenotype (%)” value [1] was 1% and the “Population Mitochondria Different-Phenotype (%)” value [1] was 11%. For the same compound, the “Population Mitotic Cells (%)” value [1] was 42%, the “Population Normal (%)” value [1] was 100% and the “Population Pyknosed Nuclei (%)” value [1] was 13%. The “Population Tubulin-Different-Phenotype (%)” value [1] was 31%, the “Total Cell Count” value [1] was 105 and the “Population Apoptotic (%)” value [2] was 21%. For the same compound, the “Population Fragmented Nuclei (%)” value [2] was 22%, the “Population Healthy Nuclei (%)” value [2] was 58% and the “Population Hoechst High Intensity Objects (%)” value [2] was 3%. For the same compound, the “Population Membrane Permeable-Phenotype (%)” value [2] was 5%, the “Population Mitochondria Different-Phenotype (%)” value [2] was 2% and the “Population Mitotic Cells (%)” value [2] was 78%. The “Population Normal (%)” value [2] was 96%, the “Population Pyknosed Nuclei (%)” value [2] was 18% and the “Total Cell Count” value [2] was 157. For the same compound, the “Population Apoptotic (%)” value [3] was 48%, the “Population Fragmented Nuclei (%)” value [3] was 15% and the “Population Healthy Nuclei (%)” value [3] was 65%. For the same compound, the “Population Hoechst High Intensity Objects (%)” value [3] was 2%, the “Population Membrane Permeable-Phenotype (%)” value [3] was 0% and the “Population Mitochondria Different-Phenotype (%)” value [3] was 9%. For the same compound, the “Population Mitotic Cells (%)” value [3] was 52%, the “Population Normal (%)” value [3] was 97% and the “Population Pyknosed Nuclei (%)” value [3] was 18%. For the same compound, the “Population Tubulin-Different-Phenotype (%)” value [3] was 33%, the “Total Cell Count” value [3] was 136 and the “Population Apoptotic (%)” value [4] was 33%. For the same compound, the “Population Fragmented Nuclei (%)” value [4] was 30%, the “Population Healthy Nuclei (%)” value [4] was 48% and the “Population Membrane Permeable-Phenotype (%)” value [4] was 4%. For the same compound, the “Population Mitochondria Different-Phenotype (%)” value [4] was 3%, the “Population Mitotic Cells (%)” value [4] was 66% and the “Population Pyknosed Nuclei (%)” value [4] was 20%. For the same compound, the “Population Tubulin-Different-Phenotype (%)” value [4] was 46%, the “Total Cell Count” value [4] was 134 and the “Population Apoptotic (%)” value [5] was 53%. The “Population Fragmented Nuclei (%)” value [5] was 19%, the “Population Healthy Nuclei (%)” value [5] was 66% and the “Population Hoechst High Intensity Objects (%)” value [5] was 1%. The “Population Membrane Permeable-Phenotype (%)” value [5] was 0%, the “Population Mitochondria Different-Phenotype (%)” value [5] was 5% and the “Population Mitotic Cells (%)” value [5] was 46%. The “Population Normal (%)” value [5] was 98%, the “Population Pyknosed Nuclei (%)” value [5] was 14% and the “Population Tubulin-Different-Phenotype (%)” value [5] was 24%. For the same compound, the “Total Cell Count” value [5] was 107, the “Population Apoptotic (%)” value [6] was 24% and the “Population Fragmented Nuclei (%)” value [6] was 23%. The “Population Healthy Nuclei (%)” value [6] was 57%, the “Population Hoechst High Intensity Objects (%)” value [6] was 6% and the “Population Membrane Permeable-Phenotype (%)” value [6] was 3%. The “Population Mitochondria Different-Phenotype (%)” value [6] was 3%, the “Population Mitotic Cells (%)” value [6] was 75% and the “Population Normal (%)” value [6] was 93%. For the same compound, the “Population Pyknosed Nuclei (%)” value [6] was 18%, the “Population Tubulin-Different-Phenotype (%)” value [6] was 25% and the “Total Cell Count” value [6] was 166. The “Population Apoptotic (%)” value [7] was 50%, the “Population Fragmented Nuclei (%)” value [7] was 19% and the “Population Healthy Nuclei (%)” value [7] was 64%. For the same compound, the “Population Hoechst High Intensity Objects (%)” value [7] was 8%, the “Population Membrane Permeable-Phenotype (%)” value [7] was 1% and the “Population Mitochondria Different-Phenotype (%)” value [7] was 5%. For the same compound, the “Population Mitotic Cells (%)” value [7] was 50%, the “Population Normal (%)” value [7] was 91% and the “Population Pyknosed Nuclei (%)” value [7] was 15%. The “Population Tubulin-Different-Phenotype (%)” value [7] was 32%, the “Total Cell Count” value [7] was 123 and the “Population Apoptotic (%)” value [8] was 29%. The “Population Fragmented Nuclei (%)” value [8] was 27%, the “Population Healthy Nuclei (%)” value [8] was 50% and the “Population Hoechst High Intensity Objects (%)” value [8] was 0%. For the same compound, the “Population Membrane Permeable-Phenotype (%)” value [8] was 11%, the “Population Mitochondria Different-Phenotype (%)” value [8] was 3% and the “Population Mitotic Cells (%)” value [8] was 70%. For the same compound, the “Population Normal (%)” value [8] was 99%, the “Population Pyknosed Nuclei (%)” value [8] was 22% and the “Population Tubulin-Different-Phenotype (%)” value [8] was 50%. The “Population Apoptotic (%)” value [9] was 50%, the “Population Fragmented Nuclei (%)” value [9] was 18% and the “Population Healthy Nuclei (%)” value [9] was 70%. For the same compound, the “Population Hoechst High Intensity Objects (%)” value [9] was 3%, the “Population Membrane Permeable-Phenotype (%)” value [9] was 0% and the “Population Mitochondria Different-Phenotype (%)” value [9] was 12%. For the same compound, the “Population Mitotic Cells (%)” value [9] was 50%, the “Population Normal (%)” value [9] was 96% and the “Population Pyknosed Nuclei (%)” value [9] was 11%. For the same compound, the “Population Tubulin-Different-Phenotype (%)” value [9] was 25%, the “Total Cell Count” value [9] was 109 and the “Population Apoptotic (%)” value [10] was 52%. The “Population Fragmented Nuclei (%)” value [10] was 28%, the “Population Healthy Nuclei (%)” value [10] was 56% and the “Population Hoechst High Intensity Objects (%)” value [10] was 4%. For the same compound, the “Population Membrane Permeable-Phenotype (%)” value [10] was 2%, the “Population Mitochondria Different-Phenotype (%)” value [10] was 4% and the “Population Mitotic Cells (%)” value [10] was 48%. For the same compound, the “Population Normal (%)” value [10] was 95%, the “Population Pyknosed Nuclei (%)” value [10] was 15% and the “Population Tubulin-Different-Phenotype (%)” value [10] was 39%. For the same compound, the “Total Cell Count” value [10] was 172, the “Population Apoptotic (%)” value [11] was 70% and the “Population Fragmented Nuclei (%)” value [11] was 26%. The “Population Healthy Nuclei (%)” value [11] was 59%, the “Population Hoechst High Intensity Objects (%)” value [11] was 5% and the “Population Membrane Permeable-Phenotype (%)” value [11] was 1%. The “Population Mitochondria Different-Phenotype (%)” value [11] was 5%, the “Population Mitotic Cells (%)” value [11] was 29% and the “Population Normal (%)” value [11] was 94%. For the same compound, the “Population Pyknosed Nuclei (%)” value [11] was 13%, the “Population Tubulin-Different-Phenotype (%)” value [11] was 38% and the “Total Cell Count” value [11] was 129. For the same compound, the “Population Apoptotic (%)” value [12] was 46%, the “Population Fragmented Nuclei (%)” value [12] was 45% and the “Population Healthy Nuclei (%)” value [12] was 42%. For the same compound, the “Population Hoechst High Intensity Objects (%)” value [12] was 6%, the “Population Membrane Permeable-Phenotype (%)” value [12] was 9% and the “Population Mitochondria Different-Phenotype (%)” value [12] was 3%. For the same compound, the “Population Mitotic Cells (%)” value [12] was 53%, the “Population Normal (%)” value [12] was 93% and the “Population Pyknosed Nuclei (%)” value [12] was 12%. The “Population Tubulin-Different-Phenotype (%)” value [12] was 51% and the “Total Cell Count” value [12] was 130.
